pKi: −log10 of the molar value.
Assays:
Echinochloa crus-galli = assay: Post-emergence herbicidal activity against Echinochloa crus-galli (barnyard grass) assessed as growth inhibition at 150 g ai/ha measured 15 days post compound treatment under green house conditions; assay type: functional; conditions: 360 h, read-out: GI
Procedure, shortened: (§1)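 Compounds formulated as 100 g/L emulsifiable concentrate (DMF solvent, Tween-80 emulsifier), diluted with water, sprayed post-emergence on pot-grown weeds in clay soil (pH 6.5, 1.6% organic matter). Seeds sown 1-3 cm deep, grown at 15-30 °C. Dicots were treated at the 2-leaf stage and monocots at the 1-leaf stage. Untreated and DMF-treated controls were included. Injury was rated visually 15 days after treatment.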

Eclipta prostrata = assay: Post-emergence herbicidal activity against Eclipta prostrata assessed as growth inhibition at 150 g ai/ha measured 15 days post compound treatment under green house conditions; assay type: functional; conditions: 360 h, read-out: GI; procedure, shortened: as §1
Brassica juncea = assay: Post-emergence herbicidal activity against Brassica juncea assessed as growth inhibition at 150 g ai/ha measured 15 days post compound treatment under green house conditions; assay type: functional; conditions: 360 h, read-out: GI; procedure, shortened: as §1
Poa annua = assay: Post-emergence herbicidal activity against Poa annua assessed as growth inhibition at 150 g ai/ha measured 15 days post compound treatment under green house conditions; assay type: functional; conditions: 360 h, read-out: GI; procedure, shortened: as §1
Amaranthus retroflexus = assay: Post-emergence herbicidal activity against Amaranthus retroflexus assessed as growth inhibition at 150 g ai/ha measured 15 days post compound treatment under green house conditions; assay type: functional; conditions: 360 h, read-out: GI; procedure, shortened: as §1
Digitaria sanguinalis = assay: Post-emergence herbicidal activity against Digitaria sanguinalis (hairy crabgrass) assessed as growth inhibition at 150 g ai/ha measured 15 days post compound treatment under green house conditions; assay type: functional; conditions: 360 h, read-out: GI; procedure, shortened: as §1
[1] = biological target: T1, Acetolactate synthase, chloroplastic (Arabidopsis thaliana, UniProt P17597)
T1 sequence (P17597 whole entry): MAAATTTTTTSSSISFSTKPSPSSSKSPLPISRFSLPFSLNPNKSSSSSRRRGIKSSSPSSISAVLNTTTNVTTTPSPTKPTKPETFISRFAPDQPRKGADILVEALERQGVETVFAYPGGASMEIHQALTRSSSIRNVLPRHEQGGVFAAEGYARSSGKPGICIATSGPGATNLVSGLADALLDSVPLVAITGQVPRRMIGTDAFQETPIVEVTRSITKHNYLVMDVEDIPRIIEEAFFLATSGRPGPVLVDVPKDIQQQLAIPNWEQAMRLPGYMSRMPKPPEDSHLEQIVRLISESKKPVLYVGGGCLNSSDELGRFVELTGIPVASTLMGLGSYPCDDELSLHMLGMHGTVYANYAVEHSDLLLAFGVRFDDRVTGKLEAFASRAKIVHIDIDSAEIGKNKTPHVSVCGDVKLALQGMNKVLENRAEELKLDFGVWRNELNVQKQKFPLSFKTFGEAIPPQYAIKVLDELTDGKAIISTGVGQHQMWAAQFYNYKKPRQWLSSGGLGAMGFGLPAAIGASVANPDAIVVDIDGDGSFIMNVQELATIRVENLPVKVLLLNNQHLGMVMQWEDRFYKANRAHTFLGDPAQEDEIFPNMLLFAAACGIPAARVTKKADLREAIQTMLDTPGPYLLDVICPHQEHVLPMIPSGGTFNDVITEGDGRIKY

SMILES: COc1ccn2nc(S(=O)(=O)Nc3ccc(Br)cc3)nc2n1
- inhibition of growth at 150 g/ha (Echinochloa crus-galli): < 50%
- inhibition of growth at 150 g/ha (Eclipta prostrata): < 50%
- inhibition of growth at 150 g/ha (Brassica juncea): < 50%
- inhibition of growth at 150 g/ha (Poa annua): < 50%
- inhibition of growth at 150 g/ha (Amaranthus retroflexus): < 50%
- inhibition of growth at 150 g/ha (Digitaria sanguinalis): < 50%
- pKi [1]: < 3.00

SMILES: COc1ccn2nc(S(=O)(=O)Nc3ccccc3Br)nc2n1
- inhibition of growth at 150 g/ha (Echinochloa crus-galli): < 50%
- inhibition of growth at 150 g/ha (Eclipta prostrata): ≥ 80%
- inhibition of growth at 150 g/ha (Brassica juncea): ≥ 80%
- inhibition of growth at 150 g/ha (Poa annua): < 50%
- inhibition of growth at 150 g/ha (Amaranthus retroflexus): 50%
- inhibition of growth at 150 g/ha (Digitaria sanguinalis): < 50%
- pKi [1]: 4.65

SMILES: COc1ccn2nc(S(=O)(=O)Nc3ccc(OC(F)(F)F)cc3)nc2n1
- inhibition of growth at 150 g/ha (Echinochloa crus-galli): < 50%
- inhibition of growth at 150 g/ha (Eclipta prostrata): < 50%
- inhibition of growth at 150 g/ha (Brassica juncea): < 50%
- inhibition of growth at 150 g/ha (Poa annua): < 50%
- inhibition of growth at 150 g/ha (Amaranthus retroflexus): < 50%
- inhibition of growth at 150 g/ha (Digitaria sanguinalis): < 50%
- pKi [1]: < 3.00

SMILES: Cc1nc(C)n2nc(S(=O)(=O)Nc3ccc(F)c(F)c3F)nc2c1Cl
- inhibition of growth at 150 g/ha (Echinochloa crus-galli): < 50%
- inhibition of growth at 150 g/ha (Eclipta prostrata): < 50%
- inhibition of growth at 150 g/ha (Brassica juncea): < 50%
- inhibition of growth at 150 g/ha (Poa annua): < 50%
- inhibition of growth at 150 g/ha (Amaranthus retroflexus): < 50%
- inhibition of growth at 150 g/ha (Digitaria sanguinalis): < 50%
- pKi [1]: < 3.00

SMILES: Cc1nc(C)n2nc(S(=O)(=O)Nc3ccccc3F)nc2c1Cl
- inhibition of growth at 150 g/ha (Echinochloa crus-galli): < 50%
- inhibition of growth at 150 g/ha (Eclipta prostrata): 50%
- inhibition of growth at 150 g/ha (Brassica juncea): 50%
- inhibition of growth at 150 g/ha (Poa annua): < 50%
- inhibition of growth at 150 g/ha (Amaranthus retroflexus): 50%
- inhibition of growth at 150 g/ha (Digitaria sanguinalis): < 50%
- pKi [1]: 4.59

SMILES: Cc1cc2nc(S(=O)(=O)Nc3ccc(F)c(F)c3F)nn2c(C)n1
- inhibition of growth at 150 g/ha (Echinochloa crus-galli): < 50%
- inhibition of growth at 150 g/ha (Eclipta prostrata): 50%
- inhibition of growth at 150 g/ha (Brassica juncea): < 50%
- inhibition of growth at 150 g/ha (Poa annua): < 50%
- inhibition of growth at 150 g/ha (Amaranthus retroflexus): < 50%
- inhibition of growth at 150 g/ha (Digitaria sanguinalis): < 50%
- pKi [1]: < 3.00

SMILES: Cc1nc(C(F)(F)F)cc2nc(S(=O)(=O)Nc3ccc(F)c(F)c3F)nn12
- inhibition of growth at 150 g/ha (Echinochloa crus-galli): < 50%
- inhibition of growth at 150 g/ha (Eclipta prostrata): 50%
- inhibition of growth at 150 g/ha (Brassica juncea): < 50%
- inhibition of growth at 150 g/ha (Poa annua): < 50%
- inhibition of growth at 150 g/ha (Amaranthus retroflexus): < 50%
- inhibition of growth at 150 g/ha (Digitaria sanguinalis): < 50%
- pKi [1]: < 3.00

SMILES: Cc1nc(C)n2nc(S(=O)(=O)Nc3ccc(C(F)(F)F)cc3)nc2c1Cl
- inhibition of growth at 150 g/ha (Echinochloa crus-galli): < 50%
- inhibition of growth at 150 g/ha (Eclipta prostrata): 50%
- inhibition of growth at 150 g/ha (Brassica juncea): < 50%
- inhibition of growth at 150 g/ha (Poa annua): < 50%
- inhibition of growth at 150 g/ha (Amaranthus retroflexus): 50%
- inhibition of growth at 150 g/ha (Digitaria sanguinalis): < 50%
- pKi [1]: < 3.00

SMILES: Cc1cc2nc(S(=O)(=O)Nc3ccccc3F)nn2c(C)n1
- inhibition of growth at 150 g/ha (Echinochloa crus-galli): < 50%
- inhibition of growth at 150 g/ha (Eclipta prostrata): 50%
- inhibition of growth at 150 g/ha (Brassica juncea): 50%
- inhibition of growth at 150 g/ha (Poa annua): < 50%
- inhibition of growth at 150 g/ha (Amaranthus retroflexus): 50%
- inhibition of growth at 150 g/ha (Digitaria sanguinalis): < 50%
- pKi [1]: 4.56

SMILES: Cc1nc(C(F)(F)F)cc2nc(S(=O)(=O)Nc3ccccc3F)nn12
- inhibition of growth at 150 g/ha (Echinochloa crus-galli): < 50%
- inhibition of growth at 150 g/ha (Eclipta prostrata): 50%
- inhibition of growth at 150 g/ha (Brassica juncea): 50%
- inhibition of growth at 150 g/ha (Poa annua): < 50%
- inhibition of growth at 150 g/ha (Amaranthus retroflexus): 50%
- inhibition of growth at 150 g/ha (Digitaria sanguinalis): < 50%
- pKi [1]: 3.24

SMILES: Cc1nc(C(F)(F)F)cc2nc(S(=O)(=O)Nc3cc(F)ccc3F)nn12
- inhibition of growth at 150 g/ha (Echinochloa crus-galli): < 50%
- inhibition of growth at 150 g/ha (Eclipta prostrata): < 50%
- inhibition of growth at 150 g/ha (Brassica juncea): < 50%
- inhibition of growth at 150 g/ha (Poa annua): < 50%
- inhibition of growth at 150 g/ha (Amaranthus retroflexus): < 50%
- inhibition of growth at 150 g/ha (Digitaria sanguinalis): < 50%

SMILES: Cc1cc2nc(S(=O)(=O)Nc3ccc(C(F)(F)F)cc3Cl)nn2c(C)n1
- inhibition of growth at 150 g/ha (Echinochloa crus-galli): < 50%
- inhibition of growth at 150 g/ha (Eclipta prostrata): < 50%
- inhibition of growth at 150 g/ha (Brassica juncea): < 50%
- inhibition of growth at 150 g/ha (Poa annua): < 50%
- inhibition of growth at 150 g/ha (Amaranthus retroflexus): < 50%
- inhibition of growth at 150 g/ha (Digitaria sanguinalis): < 50%
- pKi [1]: 3.75

SMILES: Cc1cc2nc(S(=O)(=O)Nc3cc(Cl)ccc3C)nn2c(C)n1
- inhibition of growth at 150 g/ha (Echinochloa crus-galli): < 50%
- inhibition of growth at 150 g/ha (Eclipta prostrata): 50%
- inhibition of growth at 150 g/ha (Brassica juncea): < 50%
- inhibition of growth at 150 g/ha (Poa annua): < 50%
- inhibition of growth at 150 g/ha (Amaranthus retroflexus): < 50%
- inhibition of growth at 150 g/ha (Digitaria sanguinalis): < 50%
- pKi [1]: 5.11

SMILES: Cc1cc2nc(S(=O)(=O)Nc3cc(F)ccc3F)nn2c(C)n1
- inhibition of growth at 150 g/ha (Echinochloa crus-galli): < 50%
- inhibition of growth at 150 g/ha (Eclipta prostrata): < 50%
- inhibition of growth at 150 g/ha (Brassica juncea): < 50%
- inhibition of growth at 150 g/ha (Poa annua): < 50%
- inhibition of growth at 150 g/ha (Amaranthus retroflexus): < 50%
- inhibition of growth at 150 g/ha (Digitaria sanguinalis): < 50%
- pKi [1]: 4.55

SMILES: COc1ccn2nc(S(=O)(=O)Nc3c(F)cccc3F)nc2n1
- inhibition of growth at 150 g/ha (Echinochloa crus-galli): < 50%
- inhibition of growth at 150 g/ha (Eclipta prostrata): ≥ 90%
- inhibition of growth at 150 g/ha (Brassica juncea): ≥ 90%
- inhibition of growth at 150 g/ha (Amaranthus retroflexus): ≥ 90%
- inhibition of growth at 150 g/ha (Digitaria sanguinalis): < 50%
- pKi [1]: 4.73

SMILES: COc1ccn2nc(S(=O)(=O)Nc3cc(F)c(F)c(F)c3)nc2n1
- inhibition of growth at 150 g/ha (Echinochloa crus-galli): < 50%
- inhibition of growth at 150 g/ha (Eclipta prostrata): < 50%
- inhibition of growth at 150 g/ha (Brassica juncea): < 50%
- inhibition of growth at 150 g/ha (Poa annua): < 50%
- inhibition of growth at 150 g/ha (Amaranthus retroflexus): < 50%
- inhibition of growth at 150 g/ha (Digitaria sanguinalis): < 50%
- pKi [1]: < 3.00

SMILES: COc1ccn2nc(S(=O)(=O)Nc3cc(F)ccc3F)nc2n1
- inhibition of growth at 150 g/ha (Echinochloa crus-galli): < 50%
- inhibition of growth at 150 g/ha (Eclipta prostrata): 50%
- inhibition of growth at 150 g/ha (Brassica juncea): 50%
- inhibition of growth at 150 g/ha (Poa annua): < 50%
- inhibition of growth at 150 g/ha (Amaranthus retroflexus): 50%
- inhibition of growth at 150 g/ha (Digitaria sanguinalis): < 50%
- pKi [1]: 4.27

SMILES: COc1ccn2nc(S(=O)(=O)Nc3ccccc3F)nc2n1
- inhibition of growth at 150 g/ha (Echinochloa crus-galli): < 50%
- inhibition of growth at 150 g/ha (Eclipta prostrata): ≥ 80%
- inhibition of growth at 150 g/ha (Brassica juncea): 50%
- inhibition of growth at 150 g/ha (Poa annua): < 50%
- inhibition of growth at 150 g/ha (Amaranthus retroflexus): 50%
- inhibition of growth at 150 g/ha (Digitaria sanguinalis): < 50%
- pKi [1]: 4.59
